The source made the active and inactive calls. The rule behind the calls is not given here.
How the values were obtained:
[1] = molecular target: T1, Peroxisome proliferator-activated receptor gamma (Homo sapiens, UniProt P37231); test: Displacement of pan-PPAR fluormone from PPARgamma LBD by TR-FRET based LanthaScreen assay
T1 sequence (P37231 whole entry): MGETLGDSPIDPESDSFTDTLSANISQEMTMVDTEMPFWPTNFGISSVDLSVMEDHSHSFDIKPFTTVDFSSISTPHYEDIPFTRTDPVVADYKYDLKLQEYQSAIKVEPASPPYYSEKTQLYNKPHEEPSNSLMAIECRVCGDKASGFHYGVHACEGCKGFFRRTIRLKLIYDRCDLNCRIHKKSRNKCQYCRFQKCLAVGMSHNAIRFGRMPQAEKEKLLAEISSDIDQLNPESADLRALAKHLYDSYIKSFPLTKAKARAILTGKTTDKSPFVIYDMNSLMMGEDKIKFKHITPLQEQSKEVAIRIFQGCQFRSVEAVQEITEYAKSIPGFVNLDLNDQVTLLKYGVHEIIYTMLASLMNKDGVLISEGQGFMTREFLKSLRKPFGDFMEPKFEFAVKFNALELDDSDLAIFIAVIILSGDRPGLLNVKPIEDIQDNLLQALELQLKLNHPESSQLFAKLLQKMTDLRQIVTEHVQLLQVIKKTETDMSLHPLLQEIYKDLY

[2] = molecular target: T2, Peroxisome proliferator-activated receptor gamma (Homo sapiens) (UniProt P37231); test: (§1) Agonist activity at PPARgamma LBD in human 293H DA cells after 16 hrs by TR-FRET activation reporter assay; assay type: functional, cell-based
T2 sequence (whole entry): T1 sequence (P37231 whole entry)
How it was run: (§2)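 GeneBLAzer PPARγ 293H DA cells plated at 30 000 cells/well, exposed to compound (0.1 to 10 000 nM; 0.1% DMSO final) for approximately 16 h. LiveBLAzer-FRET B/G substrate loaded for 2 h, then fluorescence read at 460 and 530 nm. […] EC50 from sigmoidal varying-slope fit. Triplicates, at least two independent experiments.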

[3] = molecular target: T1, Peroxisome proliferator-activated receptor gamma; test: as §1; assay type: functional, cell-based; how it was run: as §2
[4] = molecular target: T3, Peroxisome proliferator-activated receptor alpha (Homo sapiens) (UniProt Q07869); test: Displacement of pan-PPAR fluormone from PPARalpha LBD at >= 100 uM by TR-FRET based LanthaScreen assay
T3 sequence (whole entry): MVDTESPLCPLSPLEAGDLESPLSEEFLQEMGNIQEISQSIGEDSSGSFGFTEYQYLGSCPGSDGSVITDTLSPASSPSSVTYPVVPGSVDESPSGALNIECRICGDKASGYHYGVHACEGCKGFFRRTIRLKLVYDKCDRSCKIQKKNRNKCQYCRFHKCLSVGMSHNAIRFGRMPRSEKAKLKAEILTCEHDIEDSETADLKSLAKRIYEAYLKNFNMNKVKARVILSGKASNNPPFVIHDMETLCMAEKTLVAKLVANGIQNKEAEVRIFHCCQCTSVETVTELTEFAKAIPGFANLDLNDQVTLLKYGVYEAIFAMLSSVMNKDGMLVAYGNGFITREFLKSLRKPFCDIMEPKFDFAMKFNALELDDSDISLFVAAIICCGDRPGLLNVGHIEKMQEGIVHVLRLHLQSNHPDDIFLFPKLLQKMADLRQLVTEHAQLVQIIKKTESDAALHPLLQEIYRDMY

[5] = Octanol-water partition coefficient, log P of the compound; assay type: physicochemical
[6] = molecular target: PPAR delta/gamma (Homo sapiens) (UniProt P37231+Q03181); test: Selectivity ratio of EC50 for PPARdelta LBD to EC50 for PPARgamma LBD
[7] = molecular target: T1, Peroxisome proliferator-activated receptor gamma; test: Binding affinity to PPARgamma LBD by fluorescence polarization based competitive binding assay
[8] = molecular target: T4, Peroxisome proliferator-activated receptor delta (Homo sapiens, UniProt Q03181); test: Displacement of pan-PPAR fluormone from PPARdelta LBD by TR-FRET based LanthaScreen assay
T4 sequence (Q03181 whole entry): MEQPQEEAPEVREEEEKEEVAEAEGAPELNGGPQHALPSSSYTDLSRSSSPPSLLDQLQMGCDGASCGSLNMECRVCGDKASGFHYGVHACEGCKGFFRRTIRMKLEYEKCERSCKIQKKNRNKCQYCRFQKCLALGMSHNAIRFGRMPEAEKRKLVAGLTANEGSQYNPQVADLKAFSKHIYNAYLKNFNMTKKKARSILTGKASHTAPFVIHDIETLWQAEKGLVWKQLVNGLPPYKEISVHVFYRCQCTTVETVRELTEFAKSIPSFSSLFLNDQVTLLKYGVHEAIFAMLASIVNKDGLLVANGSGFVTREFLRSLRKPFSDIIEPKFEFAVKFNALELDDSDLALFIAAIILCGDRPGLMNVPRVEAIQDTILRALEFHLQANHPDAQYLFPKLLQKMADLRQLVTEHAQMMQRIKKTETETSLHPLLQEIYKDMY

[9] = molecular target: T2, Peroxisome proliferator-activated receptor gamma (Homo sapiens); test: Agonist activity at PPARgamma LBD in human 293H DA cells after 16 hrs by TR-FRET activation reporter assay relative to rosiglitazone; assay type: functional, cell-based; how it was run: as §2
Homo sapiens = species on record: Homo sapiens; test: Selectivity ratio of EC50 for PPARalpha LBD to EC50 for PPARgamma LBD
[10] = molecular target: T5, Peroxisome proliferator-activated receptor alpha (Homo sapiens, UniProt Q07869); test: Displacement of pan-PPAR fluormone from PPARalpha LBD by TR-FRET based LanthaScreen assay
T5 sequence (Q07869 whole entry): T3 sequence (whole entry)

[11] = molecular target: T2, Peroxisome proliferator-activated receptor gamma (Homo sapiens); test: Binding affinity to PPARgamma LBD at >= 100 uM by fluorescence polarization based competitive binding assay
[12] = molecular target: T2, Peroxisome proliferator-activated receptor gamma (Homo sapiens); test: Displacement of pan-PPAR fluormone from PPARgamma LBD at >= 100 uM by TR-FRET based LanthaScreen assay

SMILES	EC50 [1] [nM]	Activity [2]	EC50 [3] [nM]	inhibition [4]	logP [5]	Ratio EC50 [6]	EC50 [7] [nM]	EC50 [8] [nM]	Emax [9] [%]	Ratio EC50 (Homo sapiens)	EC50 ([10]; read-out: EC50) [nM]	inhibition [11]	inhibition [12]	EC50 [10]
CCOC(=O)c1sc(N2C(=O)C(O)=C(C(=O)c3cccs3)C2c2ccc(C)o2)nc1C (stereo unspecified)	2400	Dose-dependent effect	594	inactive	2.39	10.8	2400	26000	77.5					
CN(CCOc1ccc(CC2SC(=O)NC2=O)cc1)c1ccccn1 (stereo unspecified) [ROSIGLITAZONE]				inactive	2.62									
O=C(Nn1cc([N+](=O)[O-])cn1)c1cccc(COc2ccc(Br)cc2)c1	5450	Dose-dependent effect	682		3.71	4	5450	21000	68.7	2	11400			
CC(C)(Sc1ccc(CCN(CCCCC2CCCCC2)C(=O)NC2CCCCC2)cc1)C(=O)O [GW7647]					8.02							inactive	inactive	
Cc1cc(SCc2sc(-c3ccc(C(F)(F)F)c(F)c3)nc2C)ccc1OCC(=O)O					5.95						920	inactive	inactive	
O=C1NC(=S)NC(=O)C1=Cc1ccc(OCc2ccccc2)c(Cl)c1	215	Dose-dependent effect	467		3.11		325		91.6					Not Active
CN(CCOc1ccc(C[C@H](Nc2ccccc2C(=O)c2ccccc2)C(=O)O)cc1)c1ccccn1					5.23									
